Measured values from different studies.
Target: Homeodomain-interacting protein kinase 3 (HIPK3, Homo sapiens, UniProt Q9H422)
Read-out: enzyme activity
Mode: inhibitor

Cc1cnc(NC2CCOCC2)nc1-n1cnc(C(=O)NC(CN)c2cc(F)cc(Cl)c2)c1 (stereo not shown) has a remaining activity of 94% (radiometric; 1 µM).
With COc1cc(Cl)c(C(=O)N[C@@H](CN[C@H]2CC[C@@H](N)CC2)Cc2ccc(C#N)cc2)cc1-c1ccc(CN[C@H](C)c2ccc(C)cc2)o1 the remaining activity was 96% (1 µM).
For CCCOc1ccc(OC)c(F)c1C(=O)c1ccc(C(=O)N[C@@H]2CNC[C@H]2NC(=O)c2ccc3[nH]ncc3c2)cc1, the remaining activity was 97% (10 µM).
The remaining activity of CC(C)(O)[C@H]1CC[C@H](Nc2ccc3ncc(-c4cccc(C(F)(F)F)c4)n3n2)CC1 is reported as 78.4% (1 µM).
The remaining activity of Cc1sc(C(=O)NC2COC2)cc1-n1cc(NC(=O)Nc2c(F)cccc2Cl)cn1 is reported as 88.5% (10 µM).
With Cc1ccc(C(=O)Nc2ccc(CN3CCN(C)CC3)c(C(F)(F)F)c2)cc1C#Cc1cnc2cccnn12 the remaining activity was 93% (23.5 nM).
O=C(Nc1cnn(-c2csc(C(=O)NC3COC3)c2)c1)Nc1ccccc1Cl gave a remaining activity of 97.6% (5 µM).
The remaining activity of O=C(O)c1ccc2c(c1)nc(Nc1ccc3ccccc3c1)c1ccncc12 is reported as 7% (radiometric; 1 µM).
CCN(CC)c1ccc(C2=NNC(=O)CC2C)cc1[N+](=O)[O-] (stereo not shown) has a remaining activity of 40% (10 µM).
The remaining activity of O=C(O)c1ccc2c(c1)nc(Nc1ccc(F)c(Cl)c1)c1ncncc12 is reported as 12% (radiometric; 1 µM).
With Oc1cccc(-c2nc(N3CCOCC3)c3oc4ncccc4c3n2)c1 the remaining activity was 82% (10 µM).
With O=C(O)c1ccc2c(c1)nc(NCc1ccccc1)c1ncncc12 the remaining activity was 52% (radiometric; 1 µM).
CC(C)(C)c1nc(-c2cccc(NS(=O)(=O)c3c(F)cccc3F)c2F)c(-c2ccnc(N)n2)s1 has a remaining activity of 99% (radiometric; 1 µM).
With O=C(O)c1ccc2c(c1)nc(NCCc1cccc(Cl)c1)c1ncncc12 the remaining activity was 38% (radiometric; 1 µM).
CC(C)(C)c1nc2c(s1)c1nc(N)ncc1c1ccc(NS(=O)(=O)c3c(F)cccc3F)c(F)c12 has a remaining activity of 96% (radiometric; 1 µM).
O=C(O)c1ccc2c(c1)nc(NCCc1ccccc1)c1ccncc12 gave a remaining activity of 8% (radiometric; 1 µM).
For FC(F)c1nc2ccccc2n1-c1nc(N2CCOCC2)nc(N2CCOCC2)n1, the remaining activity was 98% (10 µM).
With O=C(O)c1ccc2c(c1)nc(Nc1ccc(F)c(Cl)c1)c1ccncc12 the remaining activity was 5% (radiometric; 1 µM).
The remaining activity of COc1cc(Nc2cnc(C#N)c(O[C@H](C)CN(C)C)n2)ncc1-c1cnn(C)c1 is reported as 96% (radiometric; 1 µM).
